Laboratory results taken from ChEMBL document CHEMBL4689842, “EUbOPEN Chemogenomics Library wave 1” (2021).

Tested on: U2OS
Experiment: Multiplex assay against U2OS
Assay type: toxicity, cell-based
Details: human
How it was run: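 With compound added, live cells were imaged on a CQ1 microscope at 37°C and 5% CO2; staining with Hoechst33342, BioTracker Green Microtubule Cytoskeleton Dye, MitoTracker Red and Annexin V Alexa Fluor 680 had been done at seeding. The CellPathfinder machine-learning gating scheme split cells into Hoechst high-intensity objects or normal cells, normal cells into healthy, pyknosed or fragmented nuclei, and pyknosed cells into mitotic or apoptotic. The tubulin, mitochondrial-mass and membrane-permeability phenotypes are per cents of healthy-nucleus cells.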

[1] = 12 h, 1 µM, compound concentration 1 uM, replicate 1
[2] = 12 h, 1 µM, compound concentration 1 uM, replicate 2
[3] = 12 h, 10 µM, compound concentration 10 uM, replicate 1
[4] = 12 h, 10 µM, compound concentration 10 uM, replicate 2
[5] = 24 h, 1 µM, compound concentration 1 uM, replicate 1
[6] = 24 h, 1 µM, compound concentration 1 uM, replicate 2
[7] = 24 h, 10 µM, compound concentration 10 uM, replicate 1
[8] = 24 h, 10 µM, compound concentration 10 uM, replicate 2
[9] = 48 h, 1 µM, compound concentration 1 uM, replicate 1
[10] = 48 h, 1 µM, compound concentration 1 uM, replicate 2
[11] = 48 h, 10 µM, compound concentration 10 uM, replicate 1
[12] = 48 h, 10 µM, compound concentration 10 uM, replicate 2

`O=C(Cc1ccc(-c2ccc(OCCN3CCOCC3)cc2)cn1)NCc1ccccc1` [TIRBANIBULIN] was tested, and the “Population Apoptotic (%)” value [1] was 52%, the “Population Fragmented Nuclei (%)” value [1] was 10% and the “Population Healthy Nuclei (%)” value [1] was 76%. The “Population Hoechst High Intensity Objects (%)” value [1] was 7%, the “Population Membrane Permeable-Phenotype (%)” value [1] was 8% and the “Population Mitochondria Different-Phenotype (%)” value [1] was 20%. For the same compound, the “Population Mitotic Cells (%)” value [1] was 47%, the “Population Normal (%)” value [1] was 92% and the “Population Pyknosed Nuclei (%)” value [1] was 12%. The “Population Tubulin-Different-Phenotype (%)” value [1] was 19%, the “Total Cell Count” value [1] was 172 and the “Population Apoptotic (%)” value [2] was 0%. For the same compound, the “Population Fragmented Nuclei (%)” value [2] was 5%, the “Population Healthy Nuclei (%)” value [2] was 90% and the “Population Hoechst High Intensity Objects (%)” value [2] was 12%. For the same compound, the “Population Membrane Permeable-Phenotype (%)” value [2] was 9%, the “Population Mitochondria Different-Phenotype (%)” value [2] was 21% and the “Population Mitotic Cells (%)” value [2] was 100%. For the same compound, the “Population Normal (%)” value [2] was 87%, the “Population Pyknosed Nuclei (%)” value [2] was 4% and the “Population Tubulin-Different-Phenotype (%)” value [2] was 12%. The “Total Cell Count” value [2] was 108, the “Population Apoptotic (%)” value [3] was 21% and the “Population Fragmented Nuclei (%)” value [3] was 10%. For the same compound, the “Population Healthy Nuclei (%)” value [3] was 72%, the “Population Hoechst High Intensity Objects (%)” value [3] was 10% and the “Population Membrane Permeable-Phenotype (%)” value [3] was 8%. For the same compound, the “Population Mitochondria Different-Phenotype (%)” value [3] was 16%, the “Population Mitotic Cells (%)” value [3] was 78% and the “Population Normal (%)” value [3] was 89%. For the same compound, the “Population Pyknosed Nuclei (%)” value [3] was 16%, the “Population Tubulin-Different-Phenotype (%)” value [3] was 10% and the “Total Cell Count” value [3] was 169. The “Population Apoptotic (%)” value [4] was 50%, the “Population Fragmented Nuclei (%)” value [4] was 13% and the “Population Healthy Nuclei (%)” value [4] was 78%. The “Population Membrane Permeable-Phenotype (%)” value [4] was 4%, the “Population Mitochondria Different-Phenotype (%)” value [4] was 19% and the “Population Mitotic Cells (%)” value [4] was 50%. For the same compound, the “Population Pyknosed Nuclei (%)” value [4] was 7%, the “Population Tubulin-Different-Phenotype (%)” value [4] was 12% and the “Total Cell Count” value [4] was 81. For the same compound, the “Population Apoptotic (%)” value [5] was 34%, the “Population Fragmented Nuclei (%)” value [5] was 20% and the “Population Healthy Nuclei (%)” value [5] was 50%. The “Population Hoechst High Intensity Objects (%)” value [5] was 8%, the “Population Membrane Permeable-Phenotype (%)” value [5] was 9% and the “Population Mitochondria Different-Phenotype (%)” value [5] was 35%. The “Population Mitotic Cells (%)” value [5] was 65%, the “Population Normal (%)” value [5] was 91% and the “Population Pyknosed Nuclei (%)” value [5] was 29%. The “Population Tubulin-Different-Phenotype (%)” value [5] was 21%, the “Total Cell Count” value [5] was 227 and the “Population Apoptotic (%)” value [6] was 61%. The “Population Fragmented Nuclei (%)” value [6] was 16%, the “Population Healthy Nuclei (%)” value [6] was 66% and the “Population Hoechst High Intensity Objects (%)” value [6] was 9%. The “Population Membrane Permeable-Phenotype (%)” value [6] was 6%, the “Population Mitochondria Different-Phenotype (%)” value [6] was 44% and the “Population Mitotic Cells (%)” value [6] was 38%. The “Population Normal (%)” value [6] was 90%, the “Population Pyknosed Nuclei (%)” value [6] was 17% and the “Population Tubulin-Different-Phenotype (%)” value [6] was 10%. The “Total Cell Count” value [6] was 155, the “Population Apoptotic (%)” value [7] was 34% and the “Population Fragmented Nuclei (%)” value [7] was 15%. The “Population Healthy Nuclei (%)” value [7] was 64%, the “Population Hoechst High Intensity Objects (%)” value [7] was 8% and the “Population Membrane Permeable-Phenotype (%)” value [7] was 8%. For the same compound, the “Population Mitochondria Different-Phenotype (%)” value [7] was 46%, the “Population Mitotic Cells (%)” value [7] was 65% and the “Population Normal (%)” value [7] was 91%. The “Population Pyknosed Nuclei (%)” value [7] was 20%, the “Population Tubulin-Different-Phenotype (%)” value [7] was 11% and the “Total Cell Count” value [7] was 160. The “Population Apoptotic (%)” value [8] was 66%, the “Population Fragmented Nuclei (%)” value [8] was 19% and the “Population Healthy Nuclei (%)” value [8] was 57%. The “Population Hoechst High Intensity Objects (%)” value [8] was 10%, the “Population Membrane Permeable-Phenotype (%)” value [8] was 10% and the “Population Mitochondria Different-Phenotype (%)” value [8] was 40%. The “Population Mitotic Cells (%)” value [8] was 33%, the “Population Normal (%)” value [8] was 89% and the “Population Pyknosed Nuclei (%)” value [8] was 23%. The “Population Tubulin-Different-Phenotype (%)” value [8] was 13%, the “Total Cell Count” value [8] was 82 and the “Population Apoptotic (%)” value [9] was 67%. The “Population Fragmented Nuclei (%)” value [9] was 24%, the “Population Healthy Nuclei (%)” value [9] was 40% and the “Population Hoechst High Intensity Objects (%)” value [9] was 9%. For the same compound, the “Population Membrane Permeable-Phenotype (%)” value [9] was 7%, the “Population Mitochondria Different-Phenotype (%)” value [9] was 39% and the “Population Mitotic Cells (%)” value [9] was 32%. For the same compound, the “Population Normal (%)” value [9] was 90%, the “Population Pyknosed Nuclei (%)” value [9] was 35% and the “Population Tubulin-Different-Phenotype (%)” value [9] was 25%. The “Total Cell Count” value [9] was 340, the “Population Apoptotic (%)” value [10] was 75% and the “Population Fragmented Nuclei (%)” value [10] was 22%. The “Population Healthy Nuclei (%)” value [10] was 45%, the “Population Hoechst High Intensity Objects (%)” value [10] was 11% and the “Population Membrane Permeable-Phenotype (%)” value [10] was 29%. For the same compound, the “Population Mitochondria Different-Phenotype (%)” value [10] was 64%, the “Population Mitotic Cells (%)” value [10] was 25% and the “Population Normal (%)” value [10] was 88%. For the same compound, the “Population Pyknosed Nuclei (%)” value [10] was 32%, the “Population Tubulin-Different-Phenotype (%)” value [10] was 35% and the “Total Cell Count” value [10] was 239. The “Population Apoptotic (%)” value [11] was 64%, the “Population Fragmented Nuclei (%)” value [11] was 24% and the “Population Healthy Nuclei (%)” value [11] was 32%. For the same compound, the “Population Hoechst High Intensity Objects (%)” value [11] was 10%, the “Population Membrane Permeable-Phenotype (%)” value [11] was 15% and the “Population Mitochondria Different-Phenotype (%)” value [11] was 63%. The “Population Mitotic Cells (%)” value [11] was 35%, the “Population Normal (%)” value [11] was 89% and the “Population Pyknosed Nuclei (%)” value [11] was 43%. For the same compound, the “Population Tubulin-Different-Phenotype (%)” value [11] was 22%, the “Total Cell Count” value [11] was 174 and the “Population Apoptotic (%)” value [12] was 70%. The “Population Fragmented Nuclei (%)” value [12] was 23%, the “Population Healthy Nuclei (%)” value [12] was 45% and the “Population Hoechst High Intensity Objects (%)” value [12] was 11%. The “Population Membrane Permeable-Phenotype (%)” value [12] was 44%, the “Population Mitochondria Different-Phenotype (%)” value [12] was 68% and the “Population Mitotic Cells (%)” value [12] was 29%. The “Population Normal (%)” value [12] was 88%, the “Population Pyknosed Nuclei (%)” value [12] was 30% and the “Population Tubulin-Different-Phenotype (%)” value [12] was 36%. For the same compound, the “Total Cell Count” value [12] was 85.
